Measurements taken from ChEMBL document CHEMBL1143138, “Synthesis and antimicrobial activity of beta-lactam-bile acid conjugates linked via triazole” (Bioorg Med Chem Lett, 2008).
≈ marks a conversion by molar mass, not a printed value.

Experiments:
Type in all cases: functional, organism-based
Yarrowia lipolytica = assay: Antimicrobial activity against Yarrowia lipolytica NCL4 by broth microdilution method
In short: (§1)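 Standard NCCLS broth microdilution. Fungal strains were NCL isolates and bacterial strains were NCIM cultures, with DMSO as the negative control. MIC was taken as the concentration giving 90% growth inhibition relative to the growth control, and IC50 as the concentration giving 50% growth inhibition. Values are in µg/mL.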

Candida albicans = assay: Antimicrobial activity against Candida albicans NCL1 by broth microdilution method; in short: as §1
Fusarium oxysporum = assay: Antimicrobial activity against Fusarium oxysporum NCL5 by broth microdilution method; in short: as §1
Cryptococcus neoformans = assay: Antimicrobial activity against Cryptococcus neoformans NCL2 by broth microdilution method; in short: as §1
Staphylococcus aureus = assay: Antimicrobial activity against Staphylococcus aureus NCIM2122 by broth microdilution method; in short: as §1
Benjaminiella poitrasii = assay: Antimicrobial activity against Benjaminiella poitrasii NCL3 by broth microdilution method; in short: as §1
Escherichia coli = assay: Antimicrobial activity against Escherichia coli NCIM2574 by broth microdilution method; in short: as §1

SMILES | IC50 (Yarrowia lipolytica) [mg/L] | MIC (Yarrowia lipolytica) [mg/L] | IC50 (Candida albicans) [mg/L] | MIC (Candida albicans) [mg/L] | IC50 (Fusarium oxysporum) [mg/L] | MIC (Fusarium oxysporum) [mg/L] | IC50 (Cryptococcus neoformans) [mg/L] | MIC (Cryptococcus neoformans) [mg/L] | IC50 (Staphylococcus aureus) [mg/L] | MIC (Staphylococcus aureus) [mg/L] | IC50 (Benjaminiella poitrasii) [mg/L] | MIC (Benjaminiella poitrasii) [mg/L] | IC50 (Escherichia coli) [mg/L] | MIC (Escherichia coli) [mg/L]
C#CCOC(=O)CC[C@@H](C)[C@H]1CC[C@H]2[C@@H]3[C@H](O)C[C@@H]4C[C@H](O)CC[C@]4(C)[C@H]3C[C@H](O)[C@]12C | 64 (≈ 143 µM) | > 128 | 128 (≈ 287 µM) | > 128 | 128 (≈ 287 µM) | > 128 | > 128 | > 128 | 128 (≈ 287 µM) | > 128 | > 128 | > 128 | 128 (≈ 287 µM) | > 128
C#CCNC(=O)CC[C@@H](C)[C@H]1CC[C@H]2[C@@H]3CC[C@@H]4C[C@H](O)CC[C@]4(C)[C@H]3C[C@H](O)[C@]12C | > 128 | > 128 | 64 (≈ 149 µM) | > 128 | 64 (≈ 149 µM) | > 128 | 128 (≈ 298 µM) | > 128 | 128 (≈ 298 µM) | > 128 | 128 (≈ 298 µM) | > 128 | > 128 | > 128
C#CCNC(=O)CC[C@@H](C)[C@H]1CC[C@H]2[C@@H]3[C@H](O)C[C@@H]4C[C@H](O)CC[C@]4(C)[C@H]3C[C@H](O)[C@]12C | 64 (≈ 144 µM) | > 128 | > 128 | > 128 | 128 (≈ 287 µM) | > 128 | > 128 | > 128 | 64 (≈ 144 µM) | > 128 | > 128 | > 128 | 128 (≈ 287 µM) | > 128
C#CCOC(=O)CC[C@@H](C)[C@H]1CC[C@H]2[C@@H]3CC[C@@H]4C[C@H](O)CC[C@]4(C)[C@H]3C[C@H](O)[C@]12C | 128 (≈ 297 µM) | > 128 | 32 (≈ 74.3 µM) | 128 (≈ 297 µM) | 64 (≈ 149 µM) | > 128 | 64 (≈ 149 µM) | > 128 | 128 (≈ 297 µM) | > 128 | 128 (≈ 297 µM) | > 128 | 128 (≈ 297 µM) | > 128
COc1ccc(N2C(=O)C(N=[N+]=[N-])C2c2ccccc2)cc1 (racemic) | 128 (≈ 435 µM) | > 128 | 64 (≈ 217 µM) | > 128 | 64 (≈ 217 µM) | > 128 | > 128 | > 128 | > 128 | > 128 | > 128 | > 128 | 64 (≈ 217 µM) | > 128
COc1ccc(N2C(=O)C(N=[N+]=[N-])C2c2ccc(Cl)cc2)cc1 (racemic) | > 128 | > 128 | 64 (≈ 195 µM) | > 128 | 64 (≈ 195 µM) | > 128 | 64 (≈ 195 µM) | > 128 | > 128 | > 128 | > 128 | > 128 | 128 (≈ 389 µM) | > 128
C[C@@H]1[C@H](O)[C@@H](C)/C=C/C=C/C=C/C=C/C=C/C=C/C=C/[C@H](O[C@@H]2O[C@H](C)[C@@H](O)[C@H](N)[C@@H]2O)C[C@@H]2O[C@](O)(C[C@@H](O)C[C@@H](O)[C@H](O)CC[C@@H](O)C[C@@H](O)CC(=O)O[C@H]1C)C[C@H](O)[C@H]2C(=O)O (stereo in doubt) [AMPHOTERICIN B] | 8 (≈ 8.66 µM) | 16 (≈ 17.3 µM) | 0.5 (≈ 0.541 µM) | 2 (≈ 2.16 µM) | 8 (≈ 8.66 µM) | 16 (≈ 17.3 µM) | 8 (≈ 8.66 µM) | 16 (≈ 17.3 µM) |  |  | 8 (≈ 8.66 µM) | 16 (≈ 17.3 µM) |  | 
CC1(C)S[C@@H]2[C@H](NC(=O)[C@H](N)c3ccccc3)C(=O)N2[C@H]1C(=O)O [AMPICILLIN] |  |  |  |  |  |  |  |  | 4 (≈ 11.4 µM) |  |  |  | 1 (≈ 2.86 µM) | 
OC(Cn1cncn1)(Cn1cncn1)c1ccc(F)cc1F [FLUCONAZOLE] | 32 (≈ 104 µM) | 64 (≈ 209 µM) | 4 (≈ 13.1 µM) | 32 (≈ 104 µM) | 4 (≈ 13.1 µM) | 8 (≈ 26.1 µM) | 16 (≈ 52.2 µM) | 32 (≈ 104 µM) |  |  | 16 (≈ 52.2 µM) | 32 (≈ 104 µM) |  | 
CN(C)[C@@H]1C(O)=C(C(N)=O)C(=O)[C@@]2(O)C(O)=C3C(=O)c4c(O)cccc4[C@@](C)(O)[C@H]3C[C@@H]12 [TETRACYCLINE] |  |  |  |  |  |  |  |  | 8 (≈ 18 µM) | 16 (≈ 36 µM) |  |  | 4 (≈ 9 µM) | 8 (≈ 18 µM)
